# Measurements taken from PMC8282703 (Clinical cancer research : an official journal of the …, 2021).
# “And” between values parts separate entries of the source, which are not always exact repeats. Equal entries are not always repeated. Where two headings read alike, the source gives them in different places.
# Legend:
# [1] = system: Wee1 kinase; conditions: cited from earlier work
# [2] = system: PKMYT1; conditions: cited from earlier work
# [3] = system: Wee1 kinase; assay: Nuclear pY15-Cdk1/2 in paired tumor biopsies; type: in vivo, patients
# Outline: (§1)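 Expansion-cohort patients got 300 mg once daily on days 1-5 and 8-12 of 21-day cycles, with prophylactic anti-emetics. Paired 18-gauge core needle tumor biopsies were taken on C1D1 and C1D8 before the daily dose, after the 72-h dosing pause on days 6-7. Nuclear marker levels were assessed. pY15-Cdk, γH2AX and pNbs1 were reported as percent nuclear area positive. Patients were grouped by baseline pY15-Cdk.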
# [4] = system: recurrent uterine serous carcinoma; conditions: adavosertib monotherapy; cited from earlier work
# [5] = system: pHH3, γH2AX, RAD51, pNbs1; assay: DNA damage response and mitosis markers in paired tumor biopsies; type: in vivo, patients
# Outline: as §1
# [6] = system: advanced solid tumors; conditions: cited from earlier work
# [7] = human, in vivo
# [8] = twice daily x 5 doses for 2 weeks, in 3-week cycles; cited from earlier work
# [9] = system: advanced solid tumors; assay: Phase 1 trial of adavosertib: tumor response by RECIST 1.1
# [10] = Plasma pharmacokinetics of adavosertib; conditions: human, oral, 300 mg
# [11] = system: phospho-Cdk1; conditions: chemotherapy combinations, cited from earlier work
structure (smiles),measurement,setting,value
C=CCn1c(=O)c2cnc(Nc3ccc(N4CCN(C)CC4)cc3)nc2n1-c1cccc(C(C)(C)O)n1 [adavosertib],"Reduction of nuclear pY15-Cdk, twice-daily arm, individual patients","[1]; 2-5 hours after dose 5, 2 of 2 patients",84% and 90%
same,"Wee1 kinase suppression (pY15-Cdk1/2 reduction), twice-daily arm",[1]; tumor biopsies 2-5 hours after the fifth dose,80-90%
same,"Alanine aminotransferase increased, Grade 1-2 (%)","human, in vivo",11 (26%) patients (%)
same,"Anemia, Grade 1-2 (%)","human, in vivo",20 (47%) patients (%)
same,"Anemia, Grade 3 (%)","human, in vivo",9 (21%) patients (%)
same,"Anemia, any-grade","human, in vivo",69%
same,"Anemia, ≥ grade 3","human, in vivo",21%
same,"Anorexia, Grade 1-2 (%)","human, in vivo",17 (40%) patients (%)
same,"Aspartate aminotransferase increased, Grade 1-2 (%)","human, in vivo",11 (26%) patients (%)
same,"Dehydration, Grade 1-2 (%)","human, in vivo",5 (12%) patients (%)
same,"Dehydration, Grade 3 (%)","human, in vivo",1 (2%) patients (%)
same,"Diarrhea, Grade 1-2 (%)","human, in vivo",25 (60%) patients (%)
same,"Diarrhea, Grade 3 (%)","human, in vivo",2 (5%) patients (%)
same,Dose-limiting toxicities (type),"human, in vivo",grade 4 hematological toxicity and grade 3 fatigue
same,"Fatigue, Grade 1-2 (%)","human, in vivo",19 (45%) patients (%)
same,"Fatigue, Grade 3 (%)","human, in vivo",3 (7%) patients (%)
same,"Febrile neutropenia, Grade 3 (%)","human, in vivo",1 (2%) patients (%)
same,"Gastrointestinal adverse events (nausea, vomiting, diarrhea) that were ≥ grade 3","human, in vivo",≤ 12%
same,"Hypoalbuminemia, Grade 1-2 (%)","human, in vivo",9 (21%) patients (%)
same,"Hypocalcemia, Grade 1-2 (%)","human, in vivo",3 (7%) patients (%)
same,"Hypocalcemia, Grade 3 (%)","human, in vivo",1 (2%) patients (%)
same,"Hypocalcemia, grade 3 incidence","human, in vivo",2%
same,"Hypokalemia, Grade 1-2 (%)","human, in vivo",5 (12%) patients (%)
same,"Hypokalemia, Grade 3 (%)","human, in vivo",1 (2%) patients (%)
same,"Hypokalemia, grade 3 incidence","human, in vivo",2%
same,"Hypomagnesemia, Grade 1-2 (%)","human, in vivo",7 (17%) patients (%)
same,"Hypomagnesemia, Grade 3 (%)","human, in vivo",1 (2%) patients (%)
same,"Hypomagnesemia, grade 3 incidence","human, in vivo",2%
same,"Hyponatremia, Grade 1-2 (%)","human, in vivo",8 (19%) patients (%)
same,"Hyponatremia, Grade 3 (%)","human, in vivo",1 (2%) patients (%)
same,"Hyponatremia, grade 3 incidence","human, in vivo",2%
same,"Hypophosphatemia, Grade 1-2 (%)","human, in vivo",10 (24%) patients (%)
same,"Hypophosphatemia, Grade 3 (%)","human, in vivo",6 (14%) patients (%)
same,"Hypophosphatemia, ≥ grade 3","human, in vivo",14%
same,"Leukopenia, Grade 1-2 (%)","human, in vivo",12 (29%) patients (%)
same,"Leukopenia, Grade 3 (%)","human, in vivo",5 (12%) patients (%)
same,"Leukopenia, Grade 4 (%)","human, in vivo",4 (10%) patients (%)
same,"Leukopenia, grade 4 events","human, in vivo",10%
same,"Leukopenia, ≥ grade 3","human, in vivo",21%
same,"Lymphopenia, Grade 1-2 (%)","human, in vivo",18 (43%) patients (%)
same,"Lymphopenia, Grade 3 (%)","human, in vivo",12 (29%) patients (%)
same,"Lymphopenia, any-grade","human, in vivo",71%
same,"Lymphopenia, ≥ grade 3","human, in vivo",29%
same,"Median duration until recovery, grade 3/4 leukopenia","human, in vivo",5 days
same,"Median duration until recovery, grade 3/4 lymphopenia","human, in vivo",18 days
same,"Median duration until recovery, grade 3/4 neutropenia","human, in vivo",5 days
same,"Nausea, Grade 1-2 (%)","human, in vivo",31 (74%) patients (%)
same,"Nausea, Grade 3 (%)","human, in vivo",3 (7%) patients (%)
same,"Nausea, any grade, patients","human, in vivo",81%
same,"Nausea, vomiting, or diarrhea, each, patients","human, in vivo",> 60%
same,"Neutropenia, Grade 1-2 (%)","human, in vivo",5 (12%) patients (%)
same,"Neutropenia, Grade 3 (%)","human, in vivo",4 (10%) patients (%)
same,"Neutropenia, Grade 4 (%)","human, in vivo",5 (12%) patients (%)
same,"Neutropenia, grade 4 events","human, in vivo",12%
same,"Thrombocytopenia, Grade 1-2 (%)","human, in vivo",13 (31%) patients (%)
same,"Thrombocytopenia, Grade 3 (%)","human, in vivo",5 (12%) patients (%)
same,"Thrombocytopenia, Grade 4 (%)","human, in vivo",1 (2%) patients (%)
same,"Thrombocytopenia, grade 4 events","human, in vivo",2%
same,"Vomiting, Grade 1-2 (%)","human, in vivo",24 (57%) patients (%)
same,"Vomiting, Grade 3 (%)","human, in vivo",5 (12%) patients (%)
same,DLTs at dose levels other than 400 mg QD,in vivo,No DLTs
same,Recommended phase 2 dose (RPh2D),once daily on days 1-5 and 8-12 in 21-day cycles,300 mg
same,"Upper respiratory infection, Grade 3 (%)","once-daily adavosertib, n = 42 patients",1 (2%) patients (%)
same,Inhibition of PKMYT1,[2],does not substantially inhibit PKMYT1
same,Increases in nuclear pY15-Cdk at C1D8,"[3]; 4 of 5 patients with low baseline pY15-Cdk (≤ 2.2% NAP), p < 0.0001",192%-1094%
same,Patients with tumor pY15-Cdk levels higher than baseline on C1D8 (pre-dose),[3]; of 8 patients with evaluable biopsy pairs (of 5 with low baseline),4 patients
same,Preliminary overall response rate,[4],29%
same,Nuclear pHH3 levels between baseline and C1D8,[5]; 8 patients,generally unchanged
same,Changes in tumor levels of nuclear RAD51,"[5]; 8 patients, baseline vs C1D8",None of the 8 patients evaluable for pharmacodynamic response showed changes
same,Levels of DNA repair markers (γH2AX and/or pNbs1) at C1D8,[5]; both patients with significantly decreased pY15-Cdk,significant increases
same,"pHH3 positivity at C1D8, patient 1010056","[5]; from 1.1% at baseline, best response PD, p < 0.0001",4.1 % cells positive
same,"Overall response rate, twice-daily adavosertib","[6]; 25 enrolled patients, 90% confidence interval [1%, 23%]",8%
same,"PRs, twice-daily adavosertib",[6]; among 25 enrolled patients,2 patients
same,Plasma concentrations day 5 versus day 1,[7],higher on day 5 compared to day 1
same,"MTD, twice-daily regimen",[8],225 mg
same,"Median number of treatment cycles, patients with SD","[9]; 20 patients, range 2-26",4 cycles
same,Patients with SD receiving ≥ 11 cycles of treatment,[9]; of 20 patients with SD,5 patients
same,Patients with best response of SD for ≥ 9 months,[9]; once-daily adavosertib,5 patients
same,Overall response rate,"[9]; once-daily adavosertib, 42 enrolled patients, 90% confidence interval [6%, 26%]",14%
same,Patients with PR at the 400 mg dose level,"[9]; out of the 3 enrolled, both ovarian cancer, dose-reduced to 300 mg",2 patients
same,Patients with PR at the MTD (300 mg),[9]; out of the 26 enrolled at the MTD,4 patients
same,concentration at 72 h,[10],> 5 nM
same,Target suppression (phospho-Cdk1 attenuation),[11]; adavosertib twice daily at 25 mg,not at 25 mg
same,Target suppression (phospho-Cdk1 attenuation),[11]; adavosertib twice daily at 200 mg or 225 mg,significant target suppression
